Common to all, as to type: functional
Assay [1] concerns Mycobacterium tuberculosis. The assay is described as follows: Antimycobacterial activity against Mycobacterium tuberculosis H37Rv after 45 days. A digest of the protocol: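 Canetti proportion method. Compound in DMSO is added to Löwenstein–Jensen egg medium before coagulation (30 min, 85 °C), tested at three levels plus a lower one where needed. Tubes are inoculated with H37Rv at 10⁵ cells/ml and incubated 45 days at 37 °C. Colony counts versus drug-free control give percentage inhibition.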

In assay [2] the test system is Bacillus subtilis. In words: Antibacterial activity against Bacillus subtilis ATCC 6633 at 50 mg/ml after 24 hrs by agar diffusion test. The settings on record: for zone of inhibition at 50000 µg/mL: ATCC 6633, 24 h, read-out: DIZ. A digest of the protocol: (§1)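 Agar diffusion: wells in agar filled with […] DMSO solution of compound at various concentrations; diameter of clear zone around application point measured. Bacteria grown 24 h at 37 °C on nutrient agar. Compounds first screened at 50 mg/ml; those active then tested at lower concentrations. Bracketed value = lowest concentration (mg/ml) giving zone >11 mm, reported only if activity retained at ≤1.25 mg/ml.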
(A growth-free zone around the sample is the usual read-out of agar diffusion tests.)

Assay [3] relates to Bacillus. The assay is described as follows: Antibacterial activity against Bacillus idosus B 241 at 50 mg/ml after 24 hrs by agar diffusion test. The settings on record: for zone of inhibition at 50000 µg/mL: B 241, 24 h, read-out: DIZ. The procedure, abridged:
as §1

Assay [4] concerns Priestia megaterium. The assay is described as follows: Antibacterial activity against Bacillus megaterium NRRL 1353895 at 50 mg/ml after 24 hrs by agar diffusion test. The note with it: for zone of inhibition at 50000 µg/mL: NRRL 1353895, 24 h, read-out: DIZ. The procedure, abridged: as §1
Assay [5] relates to Bacillus mycoides. The assay is described as follows: Antibacterial activity against Bacillus mycoides DSMZ 274 at 50 mg/ml after 24 hrs by agar diffusion test. The note with it: for zone of inhibition at 50000 µg/mL: DSMZ 274, 24 h, read-out: DIZ. A digest of the protocol: as §1
Assay [6] deals with Bacillus cereus. In words: Antibacterial activity against Bacillus cereus ATCC 11778 at 50 mg/ml after 24 hrs by agar diffusion test. The settings on record: for zone of inhibition at 50000 µg/mL: ATCC 11778, 24 h, read-out: DIZ. A digest of the protocol: as §1
For assay [7], the system named is Acinetobacter johnsonii. The assay is described as follows: Antibacterial activity against Acinetobacter johnsonii ATCC 17909 at 50 mg/ml after 24 hrs by agar diffusion test. The note with it: for zone of inhibition at 50000 µg/mL: ATCC 17909, 24 h, read-out: DIZ. A digest of the protocol: as §1
Assay [8] deals with Staphylococcus aureus. In words: Antibacterial activity against Staphylococcus aureus NRRL B 313 at 50 mg/ml after 24 hrs by agar diffusion test. The note with it: for zone of inhibition at 50000 µg/mL: NRRL B 313, 24 h, read-out: DIZ. A digest of the protocol: (§2)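 Agar diffusion: bacteria grown 24 h at 37 °C on nutrient agar. Wells in the agar are filled with […] of compound solution in DMSO at various concentrations. The diameter of the clear zone around the application point is measured. Bracketed values give the lowest concentration (mg/ml) that produces a zone >11 mm. A first screen is run at 50 mg/ml.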

The test system of assay [9] is Micrococcus luteus. In words: Antibacterial activity against Sarcina lutea ATCC 9341 at 50 mg/ml after 24 hrs by agar diffusion test. The settings on record: for zone of inhibition at 50000 µg/mL: ATCC 9341, 24 h, read-out: DIZ. A digest of the protocol:
as §2

In assay [10] the test system is Micrococcus luteus. The assay is described as follows: Antibacterial activity against Micrococcus luteus ATCC 9631 at 50 mg/ml after 24 hrs by agar diffusion test. The settings on record: for zone of inhibition at 50000 µg/mL: ATCC 9631, 24 h, read-out: DIZ. A digest of the protocol: as §1
Assay [11] has as its system Escherichia coli. In words: Antibacterial activity against Escherichia coli ATCC 8739 at 50 mg/ml after 24 hrs by agar diffusion test. The settings on record: for zone of inhibition at 50000 µg/mL: ATCC 8739, 24 h, read-out: DIZ. The procedure, abridged:
as §1

Assay [12] concerns Candida tropicalis. The assay is described as follows: Antifungal activity against Candida tropicalis ATCC 20336 at 50 mg/ml after 72 hrs by agar diffusion test. The settings on record: for zone of inhibition at 50000 µg/mL: ATCC 20336, 72 h, read-out: DIZ. The procedure, abridged:
(§3)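 Agar diffusion: yeasts grown on yeast peptone dextrose agar and fungi on potato dextrose agar. Wells are filled with […] of compound solution in DMSO at various concentrations, and the clear-zone diameter is measured. Bracketed values give the lowest concentration (mg/ml) that produces a zone >11 mm. A first screen is run at 50 mg/ml.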

The test system of assay [13] is Saccharomyces cerevisiae. In words: Antifungal activity against Saccharomyces cerevisiae ATCC 9763 at 50 mg/ml after 72 hrs by agar diffusion test. The settings on record: for zone of inhibition at 50000 µg/mL: ATCC 9763, 72 h, read-out: DIZ. The procedure, abridged:
as §3

The test system of assay [14] is Penicillium chrysogenum. In words: Antifungal activity against Penicillium chrysogenum CECT 2802 at 50 mg/ml after 72 hrs by agar diffusion test. A digest of the protocol: as §3

≈ marks a conversion by molar mass, not a printed value. Calls of active or inactive are those of the source. The calls are words filed in the database; no cut-off is given here.

With `CC[C@H](CO)Nc1ncccn1`, the MIC (commonly the lowest concentration found to suppress growth) in assay [1] was above 29.9 µM. The “diameter of the inhibition zone (DIZ)” value in assay [2], in [3], in [4], in assay [5], in assay [7] and in [8] was “inactive” each time. The “diameter of the inhibition zone (DIZ)” value in [9], in assay [10], in assay [11], in assay [12], in assay [13] and in assay [14] was “inactive” in each case. For the same molecule, the zone of inhibition at 50000 µg/mL in assay [6] is 12 mm.

`CC[C@H](CO)n1cnc2ccccc2c1=O` had an MIC in [1] of 22.9 µM (≈ 5 µg/mL). Further, the “diameter of the inhibition zone (DIZ)” value in [2], in [4], in assay [5], in [6], in [8] and in [9] was “inactive” throughout. Besides, the “diameter of the inhibition zone (DIZ)” value in [10], in assay [11], in assay [12], in [13] and in assay [14] was “inactive” each time. In addition, the zone of inhibition at 50000 µg/mL in assay [3] and in assay [7] was 14 mm throughout.

As to `CC[C@H](CO)N(Cc1ccccc1)Cc1ccccc1`, in assay [1], the minimal inhibitory concentration (MIC) was above 18.6 µM. Besides, the “diameter of the inhibition zone (DIZ)” value in assay [2], in [4], in assay [5], in assay [11], in [13] and in assay [14] was “inactive” in each case. Moreover, the zone of inhibition at 50000 µg/mL in assay [3] came to 11 mm; in [6], 11 mm; in assay [7], 11 mm; in assay [8], 11 mm; in assay [9], 12 mm; in [10], 12 mm. In [12], the zone of inhibition at 50000 µg/mL is 10 mm.

The molecule `CC[C@H](CO)NS(=O)(=O)c1ccc(NC(C)=O)cc1` displayed an MIC in assay [1] above 17.5 µM. Moreover, the “diameter of the inhibition zone (DIZ)” value in [2], in assay [3], in [4], in assay [5], in assay [6] and in assay [7] was “inactive” each time. Moreover, the “diameter of the inhibition zone (DIZ)” value in assay [8], in assay [9], in assay [10], in assay [11], in assay [12] and in assay [13] was “inactive” throughout.

In the case of `CC[C@H](CO)NC(=S)Nc1ccccc1`, the minimal inhibitory concentration (MIC) in assay [1] was above 22.3 µM. Further, the “diameter of the inhibition zone (DIZ)” value in assay [2], in [3] and in assay [8] was “inactive” each time. In addition, the zone of inhibition at 50000 µg/mL in assay [4] turned out to be 13 mm; in assay [5], 12 mm; in assay [6], 14 mm; in [7] it was 12 mm; in [9], 12 mm; in assay [10], 12 mm. For the same molecule, the zone of inhibition at 50000 µg/mL in assay [11] is 16 mm; in assay [12], 16 mm; in assay [13], 15 mm.

`CC[C@H](CO)NC(=O)c1ccccc1Br`: the MIC in assay [1] is above 18.4 µM. The “diameter of the inhibition zone (DIZ)” value in [2], in assay [3], in assay [4], in assay [5], in assay [6] and in assay [7] was “inactive” in each case. The “diameter of the inhibition zone (DIZ)” value in [8], in assay [9], in assay [10], in [12], in [13] and in [14] was “inactive” each time.

For `CC[C@H](CO)N1C(=O)c2cccc3c(Br)ccc(c23)C1=O`, the MIC in [1] is above 14.4 µM. Besides, the “diameter of the inhibition zone (DIZ)” value in assay [2], in [3], in [4], in assay [5], in [7] and in assay [8] was “inactive” each time. Moreover, the “diameter of the inhibition zone (DIZ)” value in assay [10], in assay [12], in assay [13] and in assay [14] was “inactive” in each case.

Take `CC[C@H](CO)NCc1ccccc1OC`: in assay [1], the minimum inhibitory concentration (MIC) is above 23.9 µM. The zone of inhibition at 50000 µg/mL was determined as 10 mm in [2]; 15 mm in [3]; 11 mm in assay [4]; 11 mm in assay [5]; 13 mm in assay [6]; 10 mm in [7]. For the same molecule, the zone of inhibition at 50000 µg/mL in [8] is 10 mm; in assay [10], 11 mm; in assay [13], 16 mm. Further, the “diameter of the inhibition zone (DIZ)” value in assay [11], in [12] and in assay [14] was “inactive” throughout.

In turn, `CC[C@H](CO)N(Cc1cc2c(cc1Cl)OCO2)Cc1cc2c(cc1Cl)OCO2` returned a minimum inhibitory concentration (MIC) in assay [1] above 11.7 µM. In addition, the “diameter of the inhibition zone (DIZ)” value in assay [2], in [3], in assay [5], in assay [6], in [7] and in assay [8] was “inactive” throughout. Further, the “diameter of the inhibition zone (DIZ)” value in assay [11], in assay [12], in assay [13] and in assay [14] was “inactive” throughout. The zone of inhibition at 50000 µg/mL in [4] and in assay [9] was 10 mm in each case.

`CC[C@H](CO)NCc1ccnc2ccccc12` showed an MIC in [1] of 21.7 µM (≈ 5 µg/mL). Further, the zone of inhibition at 50000 µg/mL in assay [2] amounted to 10 mm; in [3], 12 mm; in [4] it was 11 mm; in assay [5] it was 16 mm; in assay [6], 13 mm; in assay [7], 13 mm. In addition, the zone of inhibition at 50000 µg/mL in assay [8] stood at 14 mm; in [9] it was 13 mm; in [10], 10 mm; in [11], 20 mm; in [14] (CECT 2802, 72 h, read-out: DIZ) it was 20 mm.

For the origin of these results see ChEMBL document CHEMBL1932986, “Synthesis and in vitro antimycobacterial activity of compounds derived from (R)- and (S)-2-amino-1-butanol - The crucial role of the configuration” (Eur J Med Chem, 2012).
